Experimental data from ChEMBL document CHEMBL1155296, “Design, synthesis and biological evaluation of novel pyridine derivatives as anticancer agents and phosphodiesterase 3 inhibitors” (Bioorg Med Chem, 2009).

Tests used:
[1] = biological target: T1, cGMP-inhibited 3',5'-cyclic phosphodiesterase 3A (Homo sapiens, UniProt Q14432); experiment: Inhibition of human recombinant PDE3A assessed as cAMP hydrolysis at 50 uM after 60 mins by fluorescence polarization assay using fluorescein-tagged cAMP as substrate
T1 sequence (Q14432 whole entry): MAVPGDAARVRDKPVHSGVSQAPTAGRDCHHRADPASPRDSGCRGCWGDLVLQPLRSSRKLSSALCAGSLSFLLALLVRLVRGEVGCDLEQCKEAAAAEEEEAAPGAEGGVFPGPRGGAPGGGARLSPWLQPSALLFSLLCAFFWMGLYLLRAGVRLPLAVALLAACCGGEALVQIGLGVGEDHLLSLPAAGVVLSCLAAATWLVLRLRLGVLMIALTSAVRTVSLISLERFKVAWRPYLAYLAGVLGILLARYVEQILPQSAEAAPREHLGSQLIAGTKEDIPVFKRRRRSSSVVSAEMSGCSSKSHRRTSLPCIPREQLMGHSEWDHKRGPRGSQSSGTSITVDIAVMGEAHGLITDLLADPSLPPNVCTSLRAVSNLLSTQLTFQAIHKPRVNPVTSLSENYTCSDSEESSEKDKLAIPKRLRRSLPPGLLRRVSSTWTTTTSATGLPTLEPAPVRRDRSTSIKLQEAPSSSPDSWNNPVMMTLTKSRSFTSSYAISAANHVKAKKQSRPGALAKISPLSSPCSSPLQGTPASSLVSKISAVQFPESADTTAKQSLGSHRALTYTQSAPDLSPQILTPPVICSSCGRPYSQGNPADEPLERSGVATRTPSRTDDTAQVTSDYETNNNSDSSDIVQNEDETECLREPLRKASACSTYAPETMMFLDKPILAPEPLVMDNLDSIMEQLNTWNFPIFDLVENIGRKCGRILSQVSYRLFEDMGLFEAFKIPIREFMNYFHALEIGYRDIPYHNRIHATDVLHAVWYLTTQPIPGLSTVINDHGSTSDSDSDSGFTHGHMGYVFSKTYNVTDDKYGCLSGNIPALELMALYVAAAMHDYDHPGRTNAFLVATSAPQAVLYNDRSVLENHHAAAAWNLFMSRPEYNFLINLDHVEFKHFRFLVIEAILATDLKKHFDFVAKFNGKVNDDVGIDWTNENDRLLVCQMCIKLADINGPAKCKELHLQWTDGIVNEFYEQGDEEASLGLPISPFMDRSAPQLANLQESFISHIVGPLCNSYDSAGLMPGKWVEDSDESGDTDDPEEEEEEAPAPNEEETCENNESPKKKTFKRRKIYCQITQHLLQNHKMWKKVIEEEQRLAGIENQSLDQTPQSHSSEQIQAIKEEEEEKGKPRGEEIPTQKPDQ
Summary of the method: (§1)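 Single-point screen at 50 μM in triplicate. Recombinant PDE3A in 10 mM Tris-HCl pH 7.2, 10 mM MgCl2, 0.05% NaN3, 0.1% phosphate-free BSA. Substrate 50 nM FI-cAMP and/or TAMRA-cGMP, hydrolysis read simultaneously by IMAP fluorescence polarization after 60 min at room temperature and termination with binding solution.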

[2] = biological target: T1, cGMP-inhibited 3',5'-cyclic phosphodiesterase 3A; experiment: Inhibition of human recombinant PDE3A assessed as cGMP hydrolysis at 50 uM after 60 mins by fluorescence polarization assay using tetramethylrhodamine-tagged cGMP as substrate; summary of the method: as §1
HT-29 [3] = experiment: Growth inhibition of human HT-29 cells at 50 uM after 72 hrs by luminescent assay; type: functional; conditions: HT-29, 72 h, read-out: GI
Summary of the method: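 HT-29 cells in RPMI 1640 with 5% FBS at 37 °C, 5% CO2, >95% viability required. Plated at 5000 cells/well and left 18–24 h, then given 50 μM compound in triplicate. Viability measured 72 h later by CellTiter-Glo luminescence.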

HT-29 [4] = experiment: Growth inhibition of human HT-29 cells after 72 hrs by luminescent assay; type: functional, cell-based; conditions: HT-29, 72 h
Summary of the method: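 HT-29 cells (ATCC) in RPMI 1640 + 5% FBS, 37 °C, 5% CO2; only cultures >95% viable (Trypan blue) used. Seeded 5000 cells/well, 18–24 h before treatment. Live cells read by CellTiter-Glo luminescence (ATP content) 72 h post-treatment.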

[5] = biological target: T1, cGMP-inhibited 3',5'-cyclic phosphodiesterase 3A; experiment: Inhibition of human recombinant PDE3A assessed as cGMP hydrolysis after 60 mins by fluorescence polarization assay using tetramethylrhodamine-tagged cGMP as substrate

SMILES | inhibition [1] [%] | inhibition [2] [%] | IC50 (HT-29 [4]) [µM] | IC50 [5] [µM] | inhibition of growth at 50 µM (HT-29 [3]) [%]
CCOc1ccc(-c2cc(-c3ccc4c(c3)OCO4)[nH]c(=O)c2C#N)cc1 | 10.5 | 22.3 | – | – | 3.84
CCOc1ccccc1-c1cc(-c2ccc(Br)cc2)[nH]c(=O)c1C#N | 13.1 | 35.2 | – | – | 2.81
N#Cc1c(-c2ccsc2)cc(-c2ccc3c(c2)OCO3)[nH]c1=N | 18 | 3 | – | – | 45
COc1ccccc1-c1cc(-c2ccc3c(c2)OCO3)[nH]c(=O)c1C#N | 30 | 30 | – | – | 0
Cc1[nH]c(=O)c(C#N)cc1-c1ccncc1 [MILRINONE] | 77 | 35 | > 50 | – | 0
CCOc1ccccc1-c1cc(-c2ccc3c(c2)OCO3)[nH]c(=N)c1C#N | 19 | 26.2 | 3 | – | 91.2
N#Cc1c(-c2ccsc2)cc(-c2ccc(Br)cc2)[nH]c1=N | 1.5 | 42 | – | – | -5
N#Cc1c(-c2ccsc2)cc(-c2ccc3c(c2)OCO3)[nH]c1=O | 8 | 20 | – | – | -25
COc1ccccc1-c1cc(-c2ccc(Br)cc2)[nH]c(=O)c1C#N | 6.12 | 15.1 | – | – | 13.6
COc1ccccc1-c1cc(-c2ccc(Br)cc2)[nH]c(=N)c1C#N | 16.3 | – | 50 | – | 75
CCOc1ccc(-c2cc(-c3ccc(Br)cc3)[nH]c(=O)c2C#N)cc1 | 4.76 | 10.8 | – | – | 10.7
CCOc1ccccc1-c1cc(-c2ccc(Br)cc2)nc(N)c1C#N | – | – | – | 27 | –
CCOc1ccc(-c2cc(-c3ccc4c(c3)OCO4)[nH]c(=N)c2C#N)cc1 | 45.9 | -8.99 | 12 | – | 87.7
CCOc1ccccc1-c1cc(-c2ccc(Br)cc2)[nH]c(=N)c1C#N | 37.9 | 126 | 13 | – | 99.8

Further lines, with some results ahead:

inhibition [1] [%] | inhibition [2] [%] | IC50 (HT-29 [4]) [µM] | IC50 [5] [µM] | SMILES | inhibition of growth at 50 µM (HT-29 [3]) [%]
3 | 4 | – | – | N#Cc1c(-c2cccs2)cc(-c2ccc(Br)cc2)[nH]c1=O | -20
5 | 10 | – | – | N#Cc1c(-c2cccs2)cc(-c2ccc3c(c2)OCO3)[nH]c1=N | -20
32.3 | 49.6 | – | – | N#Cc1c(-c2cccs2)cc(-c2ccc3c(c2)OCO3)[nH]c1=O | 6.14
3.57 | – | 35 | – | N#Cc1c(-c2cccs2)cc(-c2ccc(Br)cc2)[nH]c1=N | 98.7
30 | 50 | 14.2 | – | CCOc1ccc(-c2cc(-c3ccc(Br)cc3)[nH]c(=N)c2C#N)cc1 | 75
2 | -5 | – | – | N#Cc1c(-c2ccsc2)cc(-c2ccc(Br)cc2)[nH]c1=O | -25
45 | 35 | 4.17 | – | COc1ccccc1-c1cc(-c2ccc3c(c2)OCO3)[nH]c(=N)c1C#N | 95
7.65 | 14.4 | – | – | CCOc1ccccc1-c1cc(-c2ccc3c(c2)OCO3)[nH]c(=O)c1C#N | 8.28
